Series [1] addresses T1, C-X-C chemokine receptor type 4 (Homo sapiens, UniProt P61073). The series can be described thus: Competitive inhibition of TAMRAAc-TZ14011 binding to CXCR4 (unknown origin) expressed in CHO cells at 1 uM in presence of ZnCl2 by NanoBRET assay relative to control. Type of series: cell-based. The method in brief:
(§1)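 Single-point competition in CHO cells stably expressing N-terminally Nluc-tagged CXCR4 (5 x 10^4 cells, seeded 24 h earlier at 37 °C, 5% CO2, medium then replaced with OptiMEM). Cells were incubated with 10 nM TAMRA-Ac-TZ14011 plus 1 µM compound, without or with 10 µM ZnCl2 (10 eq), for 1 h at 25 °C. Furimazine was added and BRET read as acceptor (>610 nm) over donor (460 nm). Inhibition is relative to no compound and to excess Ac-TZ14011; mean ± SEM, n = 3.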
(In general: BRET reads energy transfer from a luciferase to a nearby fluorophore.)

In series [2] the target is T1, C-X-C chemokine receptor type 4. The experiment in a line: Competitive inhibition of TAMRAAc-TZ14011 binding to CXCR4 (unknown origin) expressed in CHO cells at 1 uM in absence of ZnCl2 by NanoBRET assay relative to control. Type of series: cell-based. The gist of the method:
as §1

Series [3] shares this target. The experiment in a line: Competitive inhibition of [125I]-CXCL12 binding to CXCR4 in human Jurkat cells at 1 uM in absence of ZnCl2 after 2 hrs by gamma counting analysis relative to control. Type of series: cell-based.
For series [4] the target is unchanged. The series can be described thus: Competitive inhibition of [125I]-CXCL12 binding to CXCR4 in human Jurkat cells at 1 uM in presence of ZnCl2 after 2 hrs by gamma counting analysis relative to control. Type of series: cell-based.
Series [5] shares this target. The experiment in a line: Competitive inhibition of TAMRAAc-TZ14011 binding to CXCR4 (unknown origin) expressed in CHO cells in presence of ZnCl2 by NanoBRET assay relative to control. Type of series: cell-based. The method in brief:
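Cells were incubated with 10 nM TAMRA-Ac-TZ14011 and compound plus ZnCl2 (10 eq). Furimazine was added and BRET ratio taken as >610 nm over 460 nm emission. Inhibition is scaled between no compound and excess Ac-TZ14011.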

Series [6] deals with Human immunodeficiency virus 1. The experiment in a line: Antiviral activity against X4 tropic HIV-1 NL4-3 infected in human MT4 cells assessed as protection against virus-induced cytopathic effect in absence of ZnCl2 after 5 days by MTT assay. Type of series: functional, organism-based. Particulars: Human immunodeficiency virus 1, NL4-3, MT4, 120 h. The gist of the method:
(§2)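 Protection of MT-4 cells from X4 HIV-1 NL4-3 cytopathicity. Infected cells (MOI 0.001, 2.0 × 10^4 cells/well) received graded compound concentrations, without or with ZnCl2 (10 eq), for 5 days at 37 °C. Viable cells were counted by MTT. EC50 is the concentration giving 50% protection; mean of at least three independent experiments.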
(In general: Damage to the host cells serves as the signal in cytopathic effect assays.)

For series [7], the system named is Human immunodeficiency virus 1. The experiment in a line: Antiviral activity against X4 tropic HIV-1 NL4-3 infected in human MT4 cells assessed as protection against virus-induced cytopathic effect in presence of ZnCl2 after 5 days by MTT assay. Particulars: Human immunodeficiency virus 1, NL4-3, MT4, 120 h. Type of series: functional, organism-based. The gist of the method:
as §2

A short description of series [8]: Cytotoxicity against human MT4 cells in absence of ZnCl2. Type of series: cell-based.
The test system of series [9] is Human immunodeficiency virus 1. The series can be described thus: Antiviral activity against R5 tropic HIV-1 NL(AD8) infected in human MT4 cells assessed as protection against virus-induced cytopathic effect at 10 uM in presence of ZnCl2 after 5 days by MTT assay. Type of series: functional. The note with it: Human immunodeficiency virus 1, NL(AD8), MT4, 120 h.
In series [10] the test system is Human immunodeficiency virus 1. The series can be described thus: Antiviral activity against R5 tropic HIV-1 NL(AD8) infected in human MT4 cells assessed as protection against virus-induced cytopathic effect at 10 uM in absence of ZnCl2 after 5 days by MTT assay. The note with it: Human immunodeficiency virus 1, NL(AD8), MT4, 120 h. Type of series: functional.
Series [11] is described as follows: Cytotoxicity against human MT4 cells in presence of ZnCl2. Type of series: cell-based. The method in brief:
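MT-4 viability with compound plus ZnCl2 (10 eq). CC50 is the concentration giving 50% reduction in viable cells; mean of at least three independent experiments.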

The values below come from ChEMBL document CHEMBL4368937, “Design, synthesis and biological evaluation of low molecular weight CXCR4 ligands” (Bioorg Med Chem, 2019).

In general, inhibition refers to the drop in the measured response relative to a control, in per cent. What is called IC50 is the concentration that inhibits the measured activity by half. A word on the EC50: it is the concentration giving half of the maximal effect. For orientation: CC50 means the concentration that lowers cell viability or growth by half.

T1 sequence (P61073 whole entry): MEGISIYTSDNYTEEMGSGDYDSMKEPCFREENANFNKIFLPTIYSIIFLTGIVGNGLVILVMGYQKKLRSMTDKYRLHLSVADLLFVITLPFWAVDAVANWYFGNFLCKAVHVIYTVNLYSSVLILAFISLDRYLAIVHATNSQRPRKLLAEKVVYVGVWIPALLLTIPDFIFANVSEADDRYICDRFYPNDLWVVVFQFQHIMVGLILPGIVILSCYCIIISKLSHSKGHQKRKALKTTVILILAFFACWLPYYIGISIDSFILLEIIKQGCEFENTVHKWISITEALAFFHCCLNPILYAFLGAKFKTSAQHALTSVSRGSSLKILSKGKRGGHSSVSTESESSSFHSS

Take `c1ccc(CN(Cc2ccc(-c3ncccc3CN3CCCNCCNCCCNCC3)cc2)Cc2ccccn2)nc1`: the inhibition amounted to 93.9% in series [1], 31.9% in [2], 41.4% in [3] and 88.5% in series [4]. In addition, the IC50 in series [5] was 4.5 nM. The EC50 in series [6] was determined as 110 nM; in series [7], 61 nM. In addition, the CC50 in series [8] is above 10000 nM. In addition, the inhibition at 10 µM in series [9] and in series [10] was below 30% in each case.

With `c1ccc(CN(Cc2ccc3c(CN4CCCNCCNCCCNCC4)cccc3c2)Cc2ccccn2)nc1`, the inhibition is 107% in [1], 81.5% in series [2], 81.7% in series [3] and 77.3% in series [4]. For the same molecule, the IC50 in series [5] stood at 1.6 nM. Moreover, the EC50 in [6] turned out to be 220 nM; in series [7] it was 28 nM. The CC50 in series [8] and in [11] was above 10000 nM each time. The inhibition at 10 µM in [9] and in series [10] was below 30% throughout.

Consider `c1ccc(CN(Cc2ccc(CN3CCCNCCNCCCNCC3)cc2)Cc2ccccn2)nc1`, for which the inhibition in series [1] was 83.7%; in series [2], 101%; in [3], 110%; in [4] it was 82.5%. Moreover, the IC50 in [5] was determined as 32 nM. In addition, the EC50 in series [6] was 6.5 nM; in series [7] it was 2.7 nM. For the same molecule, the CC50 in series [8] and in [11] was above 10000 nM throughout.

Turning to `c1ccc(CN(Cc2ccc3cc(CN4CCCNCCNCCCNCC4)ccc3c2)Cc2ccccn2)nc1`, the inhibition in [1] is 89.9%; in [2], 80.7%; in series [3], 98.2%; in series [4], 99.6%. Besides, in series [5], the IC50 amounted to 10 nM. Also, the values for the EC50 in series [6] and in [7] were 470 nM and 240 nM, respectively. In addition, the CC50 in series [8] and in [11] was above 10000 nM each time. Besides, the inhibition at 10 µM in series [9] and in series [10] was below 30% throughout.

For `c1ccc(CN(Cc2ccnc(-c3cccc(CN4CCCNCCNCCCNCC4)c3)c2)Cc2ccccn2)nc1`, the inhibition in series [1] amounted to 93.4%; in series [2], 47.6%; in [3], 63%; in [4], 84.7%. Also, the IC50 in [5] is 3.5 nM. Also, the results for the concentration for a half-maximal effect (EC50) in [6] and in [7] were 170 nM and 28 nM, respectively. In addition, the CC50 in series [8] is above 10000 nM. In addition, the inhibition at 10 µM in series [9] and in [10] was below 30% each time.

For the molecule `c1ccc(CN(Cc2ccccn2)Cc2ccccc2-c2cccc(CN3CCCNCCNCCCNCC3)c2)nc1`, the inhibition was determined as 102% in series [1], 56% in series [2], 41.9% in [3] and 100% in [4]. The 50% inhibitory concentration (IC50) in series [5] was found to be 7.9 nM. Further, the EC50 in series [6] came to 40 nM; in [7] it was 13 nM. Further, the CC50 in [8] is above 10000 nM. The inhibition at 10 µM in series [9] and in [10] was below 30% throughout.
